Legend:
[1] = melting temperature; fluorescence melt of hairpins on a sequencing array, two-state fit, raised by 9.35 °C to match UV melts; conditions: sodium 0.088 M
Method in brief: (§1)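 With Cy3 and quencher oligos annealed, library hairpins on a sequenced MiSeq flow cell were imaged for Cy3 fluorescence in 50 mM Na-HEPES pH 8.0, 25 mM NaCl, in 2.5 °C steps up to 60 °C. Melting temperature and folding enthalpy were derived from bootstrapped two-state fits of signals normalised to pre-quench Cy3 and to control constructs. Four replicates were combined by inverse variance, with fitted temperatures raised by 9.35 °C to match UV melts.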

[2] = folding enthalpy; higher = less favourable; fluorescence melt of hairpins on a sequencing array, two-state fit; conditions: sodium 0.088 M
Method in brief: as §1

| Sequence | Tm [1] [°C] | folding enthalpy [2] [kcal/mol] |
| --- | --- | --- |
| GCACCACGAAAGTGCTGC (((.(((....))).))) | 50.5 | -25.2 |
| GCCCCCGAAAGGGTGGGC ((((((....)))..))) | 63.2 | -27.8 |
| GCGGACAACCGC ((((....)))) | 53.1 | -19.5 |
| GGCCTGCGAAAGCAGCC (((.(((....)))))) | 61.1 | -15.8 |
| GCCACCTCGAAAGAGGGC (((..(((....)))))) | 44.5 | -9.58 |
| GGACATGAAAATGTCC ((((((....)))))) | 61.7 | -34.7 |
| GCACCCGAAAGGGGCTGC ((((((....)))..))) | 65.3 | -17.9 |
| GCAGTGCGAAAGCGCCGC ((.(.((....)).).)) | 52 | -17.9 |
| GATCATATTATGATC ((((((...)))))) | 48.6 | -35.9 |
| CGTGCGGAAACGCCAACG ((((((....)))..))) | 39.4 | -19.2 |
| GCCACTGGAAACAGCGGC (((.(((....))).))) | 52.9 | -42.6 |
| GGTCTCGAAAGAGTGACC ((((((....)))..))) | 39.8 | -24.5 |
| CGCGGAAGGGTCCGCG ((((((....)))))) | 69.3 | -29.1 |
| GATCTATGTATAGATC ((((((....)))))) | 48.2 | -36.9 |
| GCCTACGCGAAAGCGGGC (((..(((....)))))) | 62.1 | -14.8 |
| GTCGGAGAAATCCGAC ((((((....)))))) | 61.7 | -35.7 |
| GGTCTCCGAAAGGATACC (((.(((....))).))) | 48.1 | -26.8 |
| GTCAACCCGAAAGGGGAC (((..(((....)))))) | 41.8 | -15 |
| GCACCTACGAAAGTATGC (((..(((....)))))) | 27.3 | -13.5 |
| GCAGGGCGAAAGCTCCGC ((.(.((....)).).)) | 49.5 | -17.6 |
| GCCCACGGAAACGTAGGC (((.(((....))).))) | 48.4 | -30.6 |
| GATGGGGGAAACCCCGTC ((.((((....)))).)) | 52.7 | -24.7 |
| GCGAGGCCTCGC ((((....)))) | 62.8 | -46 |

| Sequence | Tm [1] [°C] | folding enthalpy [2] [kcal/mol] |
| --- | --- | --- |
| GCAGTAGGAAACTGTTGC (((..((....))..))) | 32.2 | -18.3 |
| GATCAGCGAAAGCTATC (((.(((....)))))) | 32.6 | -12 |
| GATCAATGGTTTGATC ((((((....)))))) | 44.7 | -31.9 |
| GCATCGGGAAACCGACGC ((.((((....)))).)) | 50.4 | -42.1 |
| GATCGCGGAAACGCAATC (((.(((....))).))) | 41.3 | -22.6 |
| GAACGCCGAAAGGCATTC (((.(((....))).))) | 43.3 | -17.8 |
| GCGTCATCACGC ((((....)))) | 50.4 | -22.5 |
| GGATGAGGAAACTTATCC ((((.((....)).)))) | 38.6 | -33.4 |
| GGAAACCGAAAGGTTCC (((.(((....)))))) | 51.9 | -18.8 |
| GCCTACGAAAGTAAGGGC ((((((....)))..))) | 46.8 | -23.9 |
| GTGGCCGAAAGGCCTCAC ((((((....)))..))) | 40.4 | -7.49 |
| GGGTCGGGAAACCGACTC (.(((((....))))).) | 58.9 | -14.4 |
| GGGTAAGGAAACTCACCC ((((.((....)).)))) | 36.8 | -28.4 |
| GGGGGCGAAAGCCGTCCC ((((((....)))..))) | 49.4 | -13.7 |
| GCGTAGCGAAAGCCACGC ((((.((....)).)))) | 60.1 | -18.7 |
| GCAAGGGGAAACCCCTGC (((.(((....))).))) | 51.1 | -27.4 |
| GTGATTGGAAACAGTCAC ((((.((....)).)))) | 45.4 | -36.6 |
| GCTCTCGAAAGAGTCAGC ((((((....)))..))) | 32.9 | -14.7 |
| CGTGCCGGAAACGGTACG (((.(((....))).))) | 60.3 | -32.4 |
| CGACCGGAAACGGTATCG ((((((....)))..))) | 33.6 | -13.6 |
| GGAGCCGAAAGGCTATCC ((((((....)))..))) | 38.2 | -8.64 |
| GCTCACGAAAGTGTAAGC ((((((....)))..))) | 45.4 | -19 |
| GCTTAGGGAAACCCAAGC ((((.((....)).)))) | 44 | -26.7 |

| Sequence | Tm [1] [°C] | folding enthalpy [2] [kcal/mol] |
| --- | --- | --- |
| GATCAAGCATTTGATC ((((((....)))))) | 51 | -32.7 |
| GTGTACCGAAAGGTGCAC (((.(((....))).))) | 65.2 | -34.1 |
| GATCGTCTTGACGATC ((((((....)))))) | 66.3 | -35.9 |
| GAGAGTGGAAACATTCTC ((((.((....)).)))) | 38.5 | -32.6 |
| GACGAACCGAAAGGTGTC (((..(((....)))))) | 43.1 | -16.4 |
| GACTCTGGAAACGGAGTC (((((.(....).))))) | 50.3 | -46.5 |
| GCCCCGCGAAAGCGGCGC ((.((((....)))).)) | 59.7 | -16.6 |
| GGTTTAGGAAACTAAGCC ((.((((....)))).)) | 39.8 | -27.6 |
| GTTACCGGAAACGGTAGC (.(((((....))))).) | 50.4 | -18.9 |
| GTGTTCGAAAGAAGGCAC ((((((....)))..))) | 28.6 | -22 |
| GGCGAAGAAATTCGCC ((((((....)))))) | 63.1 | -36.2 |
| GCCGGCGAAAGCCCAGGC ((((((....)))..))) | 57.5 | -19.4 |
| GAGCTGGGAAACTGGCTC ((((..(....)..)))) | 46.7 | -27.6 |
| GGGGACGAAAGTCAACCC ((((((....)))..))) | 49 | -17.6 |
| GGGAACGAAAGTTAGCCC ((((((....)))..))) | 33.1 | -17.2 |
| GATCGGCACACCGATC ((((((....)))))) | 59 | -39.6 |
| GGCTCTGGAAACAGAACC ((.((((....)))).)) | 42.3 | -35.1 |
| GCTTATCCGAAAGGAAGC (((..(((....)))))) | 34.3 | -15.5 |
| CGCTACCGGAAACGGGCG (((..(((....)))))) | 49.4 | -22.5 |
| GTGCGTGGAAACGCGTAC ((.((.(....).)).)) | 42.7 | -10.9 |
| GATCCAGGGGTGGATC ((((((....)))))) | 50.4 | -28.1 |
| GCCTCAGGAAACTGAGAC (.(((((....))))).) | 38.4 | -20.8 |
| GCAGACGAAAGTCTGTGC ((((((....)))..))) | 61.3 | -22.2 |

Reference: the array DNA melting data of Ke et al. (doi:10.1101/2024.01.08.574731)
